Among the data in ChEMBL document CHEMBL1137515, “Alpha-diaminobutyric acid-linked hairpin polyamides” (Bioorg Med Chem, 2007) are Ka values, retold here.

The nature of test [1]: Binding affinity to pMFST5 forward hairpin binding M site. The procedure, abridged: (§1)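 Quantitative DNase I footprinting on the 301 bp 5′ end-labeled PCR product of plasmid pMFST5, using 1 pM to 100 nM polyamide across 11 lanes. DNA was incubated with polyamide or water for 12–16 h at room temperature before DNase I digestion. Equilibrium association constants (M−1) from binding isotherms are the mean of three experiments.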

Test [2] can be described thus: Binding affinity to pMFST5 slipped extended S site. The procedure, abridged: as §1
Test [3] can be described thus: Binding affinity to pMFST5 overlapped extended O site. The procedure, abridged: as §1
Test [4] can be described thus: Binding affinity to pMFST2 TAGGTCT mismatch site A. The procedure, abridged:
(§2)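 DNase I footprinting titrations on the 5′ end-labeled PCR product of the relevant plasmid (pMFST or pMFST2). DNA was equilibrated with polyamide or water (control) for 12–16 h at room temperature before DNase I cleavage. Binding isotherms gave equilibrium association constants (M−1), reported as the mean of three titrations.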

Test [5] in a line: Binding affinity to pMFST2 TAGGTGT match site. The method in brief: as §2
Test [6] is described as follows: Binding affinity to pMFST ATATGGT mismatch site A. The procedure, abridged:
as §2

Test [7] is described as follows: Binding affinity to pMFST TAGTCGT mismatch site B. The procedure, abridged:
as §2

A short description of test [8]: Binding affinity to pMFST TAGTGGT match site. The procedure, abridged: as §2
Test [9] in a line: Binding affinity to pMFST AACGACT mismatch site A. The method in brief:
as §2

Test [10] can be described thus: Binding affinity to pMFST ATGGTCA match site. The procedure, abridged:
as §2

The nature of test [11]: Binding affinity to pMFST2 TAGCTGT mismatch site B. The procedure, abridged:
as §2

Test [12] is described as follows: Binding affinity to pMFST TAGCACA mismatch site B. The method in brief: as §2

Molecules are shown by their SMILES.

As to `CN(C)CCCNC(=O)CCNC(=O)c1cc(NC(=O)c2cc(NC(=O)c3cc(NC(=O)c4nc(NC(=O)CNC(=O)c5cc(NC(=O)c6cc(NC(=O)c7nc(NC(=O)c8nccn8C)cn7C)cn6C)cn5C)cn4C)cn3C)cn2C)cn1C`, the Ka in test [1] is 7 10^8/M; in [2], 1.3 10^9/M; in test [3], 5.9 10^8/M.
Take `CN(C)CCCNC(=O)CCNC(=O)c1cc(NC(=O)c2cc(NC(=O)c3cc(NC(=O)c4cc(NC(=O)[C@@H](CCN)NC(=O)c5nc(NC(=O)c6cc(NC(=O)c7nc(NC(=O)c8nccn8C)cn7C)cn6C)cn5C)cn4C)cn3C)cn2C)cn1C`: the figures for the Ka in test [4] and in test [5] were 8.5 10^7/M and 3 10^8/M, respectively.
For the compound `CN(C)CCCNC(=O)CCNC(=O)c1cc(NC(=O)c2cc(NC(=O)c3cc(NC(=O)c4cc(NC(=O)[C@H](N)CCNC(=O)c5nc(NC(=O)c6nc(NC(=O)CCNC(=O)c7nccn7C)cn6C)cn5C)cn4C)cn3C)cn2C)cn1C`, the Ka in [6] was 9.9 10^8/M; in [7], 6.2 10^9/M; in test [8], 4.3 10^10/M.
On to `CN(C)CCCNC(=O)CCNC(=O)c1cc(NC(=O)c2cc(NC(=O)c3cc(NC(=O)c4nc(NC(=O)[C@@H](CCN)NC(=O)c5cc(NC(=O)c6cc(NC(=O)c7nc(NC(=O)c8nccn8C)cn7C)cn6C)cn5C)cn4C)cn3C)cn2C)cn1C`, for which the Ka in test [1] is 9.8 10^9/M; in test [3], 4.7 10^9/M; in [9], 1.5 10^8/M; in test [10] it was 4.4 10^9/M.
For the compound `CN(C)CCCNC(=O)CCNC(=O)c1cc(NC(=O)c2cc(NC(=O)c3cc(NC(=O)c4cc(NC(=O)[C@@H](CCN)NC(=O)c5nc(NC(=O)c6nc(NC(=O)CCNC(=O)c7nccn7C)cn6C)cn5C)cn4C)cn3C)cn2C)cn1C`, the Ka was 6.2 10^7/M in test [7] and 8 10^8/M in test [8].
Turning to `CN(C)CCCNC(=O)CCNC(=O)c1cc(NC(=O)c2cc(NC(=O)c3cc(NC(=O)c4cc(NC(=O)[C@H](N)CCNC(=O)c5nc(NC(=O)c6cc(NC(=O)c7nc(NC(=O)c8nccn8C)cn7C)cn6C)cn5C)cn4C)cn3C)cn2C)cn1C`, the Ka in [4] is 1.1 10^10/M; in test [11], 1.1 10^9/M; in [5] it was 4.4 10^10/M.
For `CN(C)CCCNC(=O)CCNC(=O)c1cc(NC(=O)c2cc(NC(=O)c3cc(NC(=O)c4nc(NC(=O)[C@H](N)CCNC(=O)c5cc(NC(=O)c6cc(NC(=O)c7nc(NC(=O)c8nccn8C)cn7C)cn6C)cn5C)cn4C)cn3C)cn2C)cn1C`, the Ka in test [12] was 3.9 10^8/M; in [9] (in the assay text read “mismatch site C” for “mismatch site A”), 1.8 10^10/M; in test [10], 4.9 10^10/M.
